Reference: ChEMBL document CHEMBL4373727, “Thienopyrimidinone Derivatives That Inhibit Bacterial tRNA (Guanine37-N1)-Methyltransferase (TrmD) by Restructuring the Active Site with a Tyrosine-Flipping Mechanism” (J Med Chem, 2019)
pIC50, pKd: −log10 of the molar value. Activity calls are given as the source filed them. No cut-off for these calls is given here.

Assays:
[1] = molecular target: T1, tRNA (guanine-N(1)-)-methyltransferase (Pseudomonas aeruginosa (strain ATCC 15692 / DSM 22644 / CIP 104116 / JCM14847 / LMG 12228 / 1C / PRS 101 / PAO1), UniProt Q9HXQ1); assay: Inhibition of Pseudomonas aeruginosa tRNA (guanine(37)-N1)-methyltransferase (Leu5 to Asp25 residues) expressed in Escherichia coli BL21 (DE3) Rosetta T1R cells assessed as reduction in S-adenosyl-L-homocysteine production preincubated for 15 mins followed by 1.5 uM of tRNALeu(CAG) substrate and SAM addition and measured after 45 mins by MTase-Glo assay
T1 sequence (Q9HXQ1 whole entry): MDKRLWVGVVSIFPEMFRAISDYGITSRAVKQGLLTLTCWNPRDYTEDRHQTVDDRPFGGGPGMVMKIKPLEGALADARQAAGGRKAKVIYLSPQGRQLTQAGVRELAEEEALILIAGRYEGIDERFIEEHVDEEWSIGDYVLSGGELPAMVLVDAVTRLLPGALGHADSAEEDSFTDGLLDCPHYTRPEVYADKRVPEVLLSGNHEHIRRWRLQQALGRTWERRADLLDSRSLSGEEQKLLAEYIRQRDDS
Summary of the method: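 MTase-Glo luminescence assay. 8 nM TrmD preincubated 15 min at ambient temperature with serially diluted inhibitor (0–500 μM) in 50 mM Tris-HCl pH 8.0, 80 mM NaCl, 1 mM MgCl2, 0.5 mM DTT, 0.01% Triton X-100. Reaction with 2 μM SAM and tRNALeu(CAG), 45 min at 37 °C. Detection 30 min in the dark, SAH read against a standard curve. IC50 by nonlinear regression. Two independent experiments in duplicate.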

[2] = molecular target: T2, tRNA (guanine-N(1)-)-methyltransferase (Mycobacterium tuberculosis (strain ATCC 25618 / H37Rv), UniProt P9WFY7); assay: Binding affinity to full length Mycobacterium tuberculosis tRNA (guanine(37)-N1)-methyltransferase expressed in Escherichia coli BL21 (DE3) by surface plasmon resonance assay
T2 sequence (P9WFY7 whole entry): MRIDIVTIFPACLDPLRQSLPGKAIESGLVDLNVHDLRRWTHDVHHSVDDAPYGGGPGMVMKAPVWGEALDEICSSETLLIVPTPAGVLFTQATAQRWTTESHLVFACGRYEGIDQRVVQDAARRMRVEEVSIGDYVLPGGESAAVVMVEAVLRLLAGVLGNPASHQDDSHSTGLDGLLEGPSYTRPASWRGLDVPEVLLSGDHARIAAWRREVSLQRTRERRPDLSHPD
Summary of the method: (§1)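 SPR at 25 °C. His-tagged TrmD (50 μg/mL) captured on an anti-His antibody surface (about 2200 RU), with a blank reference cell. Buffer: 50 mM Tris-HCl pH 8, 150 mM NaCl, 1 mM MgCl2, 1 mM DTT, 0.05% Tween-20. Analyte in 2-fold dilutions, injected lowest to highest at 30 μL/min, 30 s contact, 240 s dissociation. KD from steady-state affinity fit.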

[3] = molecular target: T3, tRNA (guanine-N(1)-)-methyltransferase (Staphylococcus aureus (strain NCTC 8325 / PS 47), UniProt Q2FZ43); assay: Binding affinity to full length Staphylococcus aureus tRNA (guanine(37)-N1)-methyltransferase expressed in Escherichia coli BL21 (DE3) by surface plasmon resonance assay; summary of the method: as §1
T3 sequence (Q2FZ43 whole entry): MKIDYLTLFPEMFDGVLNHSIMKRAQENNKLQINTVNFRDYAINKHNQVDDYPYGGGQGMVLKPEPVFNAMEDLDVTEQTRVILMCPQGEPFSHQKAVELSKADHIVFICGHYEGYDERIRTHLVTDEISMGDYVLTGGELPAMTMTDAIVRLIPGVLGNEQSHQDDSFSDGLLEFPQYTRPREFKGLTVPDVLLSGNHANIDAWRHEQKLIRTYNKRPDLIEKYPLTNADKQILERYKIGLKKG

[4] = molecular target: T4, tRNA (guanine-N(1)-)-methyltransferase (Pseudomonas aeruginosa (strain ATCC 15692 / DSM 22644 / CIP 104116 / JCM14847 / LMG 12228 / 1C / PRS 101 / PAO1)) (UniProt Q9HXQ1); assay: Binding affinity to Pseudomonas aeruginosa tRNA (guanine(37)-N1)-methyltransferase (Leu5 to Asp25 residues) expressed in Escherichia coli BL21 (DE3) Rosetta T1R cells assessed as association rate constant by surface plasmon resonance assay; summary of the method: as §1
T4 sequence (whole entry): T1 sequence (Q9HXQ1 whole entry)

[5] = molecular target: T5, tRNA (guanine-N(1)-)-methyltransferase (Mycobacterium tuberculosis (strain ATCC 25618 / H37Rv)) (UniProt P9WFY7); assay: Binding affinity to full length Mycobacterium tuberculosis tRNA (guanine(37)-N1)-methyltransferase expressed in Escherichia coli BL21 (DE3) assessed as association rate constant by surface plasmon resonance assay; summary of the method: as §1
T5 sequence (whole entry): T2 sequence (P9WFY7 whole entry)

[6] = molecular target: T6, tRNA (guanine-N(1)-)-methyltransferase (Staphylococcus aureus (strain NCTC 8325 / PS 47)) (UniProt Q2FZ43); assay: Binding affinity to full length Staphylococcus aureus tRNA (guanine(37)-N1)-methyltransferase expressed in Escherichia coli BL21 (DE3) assessed as association rate constant by surface plasmon resonance assay; summary of the method: as §1
T6 sequence (whole entry): T3 sequence (Q2FZ43 whole entry)

[7] = molecular target: T6, tRNA (guanine-N(1)-)-methyltransferase (Staphylococcus aureus (strain NCTC 8325 / PS 47)); assay: Binding affinity to full length Staphylococcus aureus tRNA (guanine(37)-N1)-methyltransferase expressed in Escherichia coli BL21 (DE3) assessed as dissociation rate constant by surface plasmon resonance assay; summary of the method: as §1
[8] = molecular target: T4, tRNA (guanine-N(1)-)-methyltransferase (Pseudomonas aeruginosa (strain ATCC 15692 / DSM 22644 / CIP 104116 / JCM14847 / LMG 12228 / 1C / PRS 101 / PAO1)); assay: Binding affinity to Pseudomonas aeruginosa tRNA (guanine(37)-N1)-methyltransferase (Leu5 to Asp25 residues) expressed in Escherichia coli BL21 (DE3) Rosetta T1R cells assessed as thermal stabilization of protein by measuring change in melting temperature at 0.1 mM by SYPRO orange based thermal shift assay
Summary of the method: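 Thermal shift: 4 μM TrmD with 5× SYPRO Orange and ligand in 50 mM Tris-HCl pH 8, 150 mM NaCl, 1 mM MgCl2, 1 mM DTT, 0.05% Tween-20. Buffer-only control. Heated from 25 to 95 °C in a real-time PCR instrument, and Tm taken as the unfolding midpoint. Ligand levels: SAH 2 mM, inhibitors 0.1 mM.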

[9] = test system: Staphylococcus aureus; assay: Antibacterial activity against methicillin-resistant Staphylococcus aureus ATCC 43300 at 100 uM incubated for 24 hrs; format: functional, organism-based
Summary of the method: (§2)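 Single-concentration growth screen: 100 μM test compound with log-phase bacteria at about 5×10^5 cells/mL. Incubation 24 h at 37 °C. Growth read by OD600 and given as percent of untreated control. MRSA was grown in cation-adjusted Mueller–Hinton broth. M. smegmatis was grown in complete Middlebrook 7H9. Ampicillin and kanamycin served as positive controls.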

[10] = test system: Enterococcus faecalis; assay: Antibacterial activity against Enterococcus faecalis ATCC 51299 at 100 uM incubated for 24 hrs; format: functional, organism-based
Summary of the method: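 Single-concentration screen in brain heart infusion broth. Log-phase cells at ~5×10^5 cells/mL were grown with 100 μM compound for 24 h at 37 °C. Growth was read as OD600 and expressed as a percentage of untreated wells. DMSO and blank controls were included.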

[11] = test system: Streptococcus pneumoniae; assay: Antibacterial activity against Streptococcus pneumoniae ATCC 49619 at 100 uM incubated for 24 hrs; format: functional, organism-based
Summary of the method: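 Single 100 μM screen in MH medium with 3% defibrinated sheep blood at 37 °C under 5% CO2, ~5×10^5 cells/mL, 24 h.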

[12] = test system: Mycolicibacterium smegmatis; assay: Antibacterial activity against Mycolicibacterium smegmatis MC2 155 at 100 uM incubated for 24 hrs; format: functional, organism-based; summary of the method: as §2
[13] = test system: Mycobacterium tuberculosis; assay: Antibacterial activity against Mycobacterium tuberculosis ATCC 27294 at 100 uM incubated for 7 days; format: functional, organism-based

Row | SMILES | pIC50 [1] | pKd [2] | pKd [3] | Ka [4] [M⁻¹ s⁻¹] | Ka [5] [M⁻¹ s⁻¹] | Ka [6] [M⁻¹ s⁻¹] | Kdiss [7] [s⁻¹] | ΔTm [8] [°C] | Activity [9] | Activity [10] | Activity [11] | Activity [12] | Activity [13]
1 | NC1CCN(Cc2ccc(CNC(=O)c3csc4nc[nH]c(=O)c34)cc2)CC1 | 6.74 | 4.98 | 4.56 | 128000 | 20100 | 59900 | 1.65 | 4 to 29 | inactive | inactive | inactive | inactive | inactive
2 | CCCCCCCCNCc1ccc(CNC(=O)c2csc3nc[nH]c(=O)c23)cc1 | 7.62 | 6.72 | 5.51 | 1.35e+07 | 645000 | 2.94e+06 | 9.15 | 12 | Active | Active | Active | Active | Active
